Assay results reported in ChEMBL document CHEMBL1150274 (Bioorg Med Chem, 2008).
pEC50, pIC50, pKi: −log10 of the molar value. The source made the active and inactive calls. No cut-off for these calls is given here.

Legend:
[1] = biological target: Delta-type opioid receptor (Homo sapiens, UniProt P41143); experiment: Displacement of [3H]naltrindole from human delta opioid receptor expressed in CHO cells; assay type: cell-based
Mu-type opioid receptor [2] = biological target: T1, Mu-type opioid receptor (Homo sapiens, UniProt P35372); experiment: Activity at human mu opioid receptor expressed in CHO cells assessed as stimulation of [35S]GTPgammaS binding relative to basal level; assay type: functional, cell-based
In short: (§1)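 Twelve compound concentrations were incubated with CHO membranes (κ 15 μg, μ 7.5 μg) and 0.080 nM [35S]GTPγS for 60 min at 30°C. Nonspecific binding was defined with 10 μM GTPγS. Samples were filtered and counted. Emax was taken with basal set at 0%, with EC50. Mean ± SEM, ≥3 experiments in triplicate.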

[3] = biological target: T2, Kappa-type opioid receptor (Homo sapiens, UniProt P41145); experiment: Antagonist activity at human kappa opioid receptor expressed in CHO cells assessed as inhibition of U50,488-stimulated [35S]GTPgammaS binding; assay type: functional, cell-based
In short: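 κ-receptor CHO membranes were incubated with compound in the presence of 100 nM U50,488 in a [35S]GTPγS binding assay.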

Mu-type opioid receptor [4] = biological target: T1, Mu-type opioid receptor; experiment: Antagonist activity at human mu opioid receptor expressed in CHO cells assessed as inhibition of DAMGO-stimulated [35S]GTPgammaS binding; assay type: functional, cell-based
[5] = biological target: T2, Kappa-type opioid receptor; experiment: Activity at human kappa opioid receptor expressed in CHO cells assessed as stimulation of [35S]GTPgammaS binding relative to basal level; assay type: functional, cell-based; in short: as §1
[6] = biological target: T2, Kappa-type opioid receptor; experiment: Activity at human kappa opioid receptor expressed in CHO cells assessed as stimulation of [35S]GTPgammaS binding; assay type: functional, cell-based; in short: as §1
[7] = biological target: T2, Kappa-type opioid receptor; experiment: Displacement of [3H]U69,593 from human kappa opioid receptor expressed in CHO cells; assay type: cell-based
Mu-type opioid receptor [8] = biological target: T1, Mu-type opioid receptor; experiment: Displacement of [3H]DAMGO from human mu opioid receptor expressed in CHO cells; assay type: cell-based

T2 sequence (P41145 whole entry): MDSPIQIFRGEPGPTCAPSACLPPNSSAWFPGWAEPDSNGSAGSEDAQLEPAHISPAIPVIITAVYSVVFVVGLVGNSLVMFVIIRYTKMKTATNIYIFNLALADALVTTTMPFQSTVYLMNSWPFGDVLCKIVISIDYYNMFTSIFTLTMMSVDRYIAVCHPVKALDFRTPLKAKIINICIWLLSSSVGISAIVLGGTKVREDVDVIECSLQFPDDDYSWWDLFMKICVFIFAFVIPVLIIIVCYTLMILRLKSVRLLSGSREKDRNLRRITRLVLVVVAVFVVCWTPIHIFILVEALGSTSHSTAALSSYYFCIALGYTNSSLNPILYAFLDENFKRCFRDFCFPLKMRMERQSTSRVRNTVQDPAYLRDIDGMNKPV
Chain of Delta-type opioid receptor (P41143 whole entry): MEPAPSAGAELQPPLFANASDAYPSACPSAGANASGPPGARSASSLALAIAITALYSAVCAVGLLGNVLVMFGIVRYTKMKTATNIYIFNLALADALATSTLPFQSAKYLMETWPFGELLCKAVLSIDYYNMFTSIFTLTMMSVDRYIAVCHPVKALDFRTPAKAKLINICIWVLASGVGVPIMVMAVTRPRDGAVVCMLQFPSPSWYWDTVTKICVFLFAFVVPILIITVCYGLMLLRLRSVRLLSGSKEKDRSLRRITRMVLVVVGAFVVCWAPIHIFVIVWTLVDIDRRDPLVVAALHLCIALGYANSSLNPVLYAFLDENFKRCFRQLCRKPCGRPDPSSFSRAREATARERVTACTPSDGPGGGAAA
T1 sequence (P35372 whole entry): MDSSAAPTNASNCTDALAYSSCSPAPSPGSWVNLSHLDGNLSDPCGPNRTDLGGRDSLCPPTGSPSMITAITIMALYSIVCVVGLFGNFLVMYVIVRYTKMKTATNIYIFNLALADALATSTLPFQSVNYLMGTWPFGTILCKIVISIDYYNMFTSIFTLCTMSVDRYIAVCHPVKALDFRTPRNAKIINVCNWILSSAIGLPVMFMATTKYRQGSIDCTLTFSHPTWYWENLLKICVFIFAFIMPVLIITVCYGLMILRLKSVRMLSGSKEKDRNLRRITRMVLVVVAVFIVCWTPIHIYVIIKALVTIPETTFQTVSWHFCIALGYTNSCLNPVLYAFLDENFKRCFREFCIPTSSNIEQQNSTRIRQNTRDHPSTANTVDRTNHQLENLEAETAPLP

Row | SMILES | pKi [1] | Emax (Mu-type opioid receptor [2]) | Activity [3] | pIC50 (Mu-type opioid receptor [4]) | Imax (Mu-type opioid receptor [4]) | Emax [5] | pEC50 [6] | pKi [7] | pKi (Mu-type opioid receptor [8]) | pIC50 [3] | Imax [3]
1 | C[C@H]1C2Cc3ccc(C(N)=O)c(N)c3[C@@]1(C)CCN2CC1CC1 (mixture of isomers) | 7.46 | 4.6% | inactive | 7.51 | 93% | 38% | 7.82 | 9.15 | 9.26 |  | 
2 | C[C@H]1C2Cc3cc4ncnc(N)c4cc3[C@@]1(C)CCN2CC1CC1 (mixture of isomers) | < 5.00 |  |  |  |  |  |  | 6.25 | 6.05 |  | 
3 | C[C@H]1C2Cc3ccc4c(N)ncnc4c3[C@@]1(C)CCN2CC1CC1 (mixture of isomers) | 6.92 | 0.64% |  | 7.55 | 88% | 6.3% |  | 9.00 | 9.26 | 5.89 | 75%
4 | C[C@H]1C2Cc3ccc4c(NCc5ccccc5)ncnc4c3[C@@]1(C)CCN2CC1CC1 (mixture of isomers) | 5.82 |  |  |  |  |  |  | 6.62 | 7.36 |  | 
5 | C[C@H]1C2Cc3ccc(O)c([N+](=O)[O-])c3[C@@]1(C)CCN2CC1CC1 (mixture of isomers) | 5.72 |  |  |  |  |  |  | 8.49 | 7.49 |  | 
6 | C[C@H]1C2Cc3cc4cc[nH]c(=O)c4cc3[C@@]1(C)CCN2CC1CC1 (mixture of isomers) | 7.13 | 27% | inactive | 6.07 | 69% | 91% | 7.22 | 9.13 | 8.26 |  | 
7 | C[C@H]1C2Cc3cc4ncnc(NCc5ccccc5)c4cc3[C@@]1(C)CCN2CC1CC1 (mixture of isomers) | 6.00 |  |  |  |  |  |  | 7.32 | 7.06 |  | 
8 | C[C@H]1C2Cc3cc([N+](=O)[O-])c(C(N)=O)cc3[C@@]1(C)CCN2CC1CC1 (mixture of isomers) | 6.14 |  |  |  |  |  |  | 6.96 | 6.20 |  | 
9 | C[C@H]1C2Cc3cc([N+](=O)[O-])c(O)cc3[C@@]1(C)CCN2CC1CC1 (mixture of isomers) | < 5.00 |  |  |  |  |  |  | 6.24 | 5.42 |  | 
10 | C[C@H]1C2Cc3cc4ncnc(NCCc5ccc(-c6ccccc6)cc5)c4cc3[C@@]1(C)CCN2CC1CC1 (mixture of isomers) | 6.39 |  |  |  |  |  |  | 6.85 | 7.55 |  | 
11 | C[C@H]1C2Cc3ccc4c(NCCc5ccc(-c6ccccc6)cc5)ncnc4c3[C@@]1(C)CCN2CC1CC1 (mixture of isomers) | 7.28 |  |  |  |  |  |  | 8.07 | 8.16 |  | 
12 | C[C@H]1C2Cc3ccc(C(N)=O)c([N+](=O)[O-])c3[C@@]1(C)CCN2CC1CC1 (mixture of isomers) | 6.66 |  |  |  |  |  |  | 7.47 | 7.70 |  | 
